# Assay outcomes as filed in PubChem.
# VIM-2 inh – VIM-2 metallo-beta-lactamase inhibitors, primary screen, biochemical, epi-absorbance readout, Pseudomonas aeruginosa enzyme | purified VIM-2, nitrocefin hydrolysis, epi-absorbance fluorescence | inhibition, % at 5.6 µM | actives 0.89% (n = 290,000) | AID 1527, 2009;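 active means inhibition above the mean of all tested compounds plus 3 SD, cutoff set per screening run, cut at about 7.5% in these data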;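 further: red hydrolysis product quenches plate fluorescence so inhibitors raise well fluorescence; 0% = enzyme with DMSO and 100% = DMSO without enzyme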
# IMP-1 inhibitor – IMP-1 metallo-beta-lactamase inhibitors, primary screen, biochemical, epi-absorbance readout, Pseudomonas aeruginosa enzyme | actives 0.45% (n = 290,000) | metallo-beta-lactamase IMP-1 (Pseudomonas aeruginosa) | purified IMP-1, nitrocefin hydrolysis, epi-absorbance fluorescence | inhibition, % at 5.6 µM | AID 1556, 2009;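 active means inhibition above the mean plus 3 SD of all compounds in the same screening run, cut at about 4.5% in these data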;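 further: 0% = IMP-1 with DMSO and 100% = DMSO wells lacking enzyme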
#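 System: purified IMP-1 / Input: IMP-1 dispensed at 0.2 nM / Medium: 50 mM HEPES pH 7.1, 50 µM ZnSO4, 0.05% Brij 35 / Timing: 15 min enzyme–compound preincubation, then 25 min nitrocefin reaction, 25 °C / Technique: plate fluorescence quenching by hydrolysis product, ex 480/em 530 nm / Repeats: singlicate testing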
# MEKK2wt PB1 HTS – modulators of MEK5 binding to wildtype MEKK2, primary screen, biochemical, multiplex bead flow cytometry, Alexa488-MEK5; Mitogen-activated protein kinase kinase kinase 2 (Homo sapiens), Q9Y2U5; Alexa488-MEK5 binding to MEKK2 WT; actives lie on both sides; binding response (% of control), % at 10 µM; actives 1.1% (n = 290,000); AID 1531, 2009; in the data active means binding response below about 67% or above about 130%
# MEKK2 mut-MEK5 – MEK5 binding signal on mutant MEKK2 PB1, primary screen, biochemical, multiplex bead flow cytometry, Alexa488-MEK5. Alexa488-MEK5 binding to MEKK2 mutant. percent response, % at 10 µM. actives 0.35% (n = 290,000); in the data active means percent response above about 24%, passing the limit was not always enough
# MEKK3 PB1 HTS – modulators of MEKK3-MEK5 PB1 binding, primary screen, biochemical, wildtype MEKK3, multiplex bead flow cytometry, Alexa488-MEK5. Mitogen-activated protein kinase kinase kinase 3 (Homo sapiens), Q99759. bead-based flow cytometry, Alexa488-MEK5 binding to MEKK3; actives lie on both sides; 0 = blocked by unlabeled MEK5, 100 = vehicle. binding response (% of control), % at 10 µM. actives 1.4% (n = 290,000);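 active means binding response more than 3 SD above or below the average of its plate-row segment, actives on both sides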;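 further: Alexa488 bead fluorescence after subtracting the streptavidin-only scavenger bead signal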
# Target sequence (Q99759 whole entry, looked up): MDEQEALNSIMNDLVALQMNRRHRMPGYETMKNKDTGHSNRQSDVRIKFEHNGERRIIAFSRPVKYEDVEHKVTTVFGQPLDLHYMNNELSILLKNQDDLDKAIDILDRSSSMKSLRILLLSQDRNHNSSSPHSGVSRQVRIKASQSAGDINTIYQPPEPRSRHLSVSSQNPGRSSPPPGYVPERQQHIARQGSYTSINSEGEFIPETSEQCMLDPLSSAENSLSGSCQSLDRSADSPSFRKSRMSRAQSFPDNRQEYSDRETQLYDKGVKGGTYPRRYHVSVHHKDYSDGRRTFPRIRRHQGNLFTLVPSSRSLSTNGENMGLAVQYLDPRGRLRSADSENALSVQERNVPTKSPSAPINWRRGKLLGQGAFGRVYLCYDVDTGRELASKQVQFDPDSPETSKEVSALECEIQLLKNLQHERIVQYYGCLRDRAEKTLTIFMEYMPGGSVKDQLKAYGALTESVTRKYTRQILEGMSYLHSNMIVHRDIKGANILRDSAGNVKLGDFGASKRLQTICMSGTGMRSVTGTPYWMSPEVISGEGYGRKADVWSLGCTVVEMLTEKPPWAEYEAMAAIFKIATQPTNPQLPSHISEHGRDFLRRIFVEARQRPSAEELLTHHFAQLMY
# MEKK2wt confirm – modulators of MEK5 binding to wildtype MEKK2, confirmation, biochemical, single concentration, multiplex bead flow cytometry; shares compounds with MEKK3 PB1 HTS; Alexa488-MEK5 binding to MEKK2 WT; actives lie on both sides; binding response (% of control), % at 10 µM; actives 2.4% (n = 5,900); in the data active means binding response below about 16% or above about 210%; inactive means in between
# MEKK2mut confirm – mutant MEKK2 PB1-MEK5 binding signal retest – biochemical, single concentration, multiplex bead flow cytometry, confirmation; actives 2% (n = 5,900); Alexa488-MEK5 binding to MEKK2 mutant; shares compounds with MEKK3 PB1 HTS; percent response, % at 10 µM; in the data active means percent response mostly above about 71%, no sharp cut-off; inactive means mostly below about 38%;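 further: higher means compound restores mutant binding toward wildtype level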
# MEKK3-MEK5 inh – MEKK3 wild-type PB1 binding to MEK5, inhibitors, confirmation, biochemical, bead multiplex flow cytometry, single concentration, wildtype. shares compounds with MEKK3 PB1 HTS. actives 1.8% (n = 5,900). binding response (% of control), % at 10 µM. Alexa488-MEK5 binding to MEKK3; hits give low values;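 active means binding response below 72% of control, or above a set upper limit, though filed actives all read lower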;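 further: 100% = DMSO only wells and 0% = binding blocked by excess unlabeled MEK5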
# * marks the source's active call; other numbers are inactive results; / = not tested or not shown; [ ] = remark or other dose. Most compounds without a hit are left out; they make up all but 3.4% or so of the library.
SMILES,VIM-2 inh,IMP-1 inhibitor,MEKK2wt PB1 HTS,MEKK2 mut-MEK5,MEKK3 PB1 HTS,MEKK2wt confirm,MEKK2mut confirm,MEKK3-MEK5 inh
COC(=O)CNC(=O)Cn1ccc2ccccc2c1=O,-4.0,-2.1,107.0,3.0,109.0,/,/,/
CN(C)S(=O)(=O)c1cccc(NC(=O)COC(=O)/C=C/c2ccco2)c1,-4.1,-3.8,109.0,10.0,105.0,/,/,/
Cc1ccc2nc(NC(=O)c3ccc(NS(=O)(=O)c4cccs4)cc3)sc2c1,-1.9,0.6,101.0,-1.0,136.0*,98.0,-5.0,97.0
O=C(NCc1ccccc1C(F)(F)F)C1CC(c2ccc(C(F)(F)F)cc2)=NO1 (stereo not drawn),/,/,103.0,-2.0,81.0*[inhibitor],101.0,1.0,99.0
CCOCCCn1c(=S)[nH]c2cc(C(=O)N3CCN(c4ccccc4)CC3)ccc2c1=O,-1.7,-3.6,108.0,4.0,103.0,/,/,/
O=C1c2cccc3cccc(c23)C(=O)N1CCN1CCN(C(=S)Nc2ccc(F)cc2)CC1,-1.9,-4.4,91.0,-2.0,94.0,/,/,/
CCC1(C)Cc2c(sc(NC(=S)NC(=O)c3ccccc3)c2C#N)CO1 (stereo not drawn),-3.4,-3.3,98.0,-1.0,87.0,/,/,/
COC(=O)c1ccc(Oc2ccc(C(F)(F)F)cn2)cc1,-1.9,-2.5,129.0,7.0,152.0*,103.0,-2.0,96.0
COCCNC(=S)N(CCc1c(C)[nH]c2ccc(F)cc12)Cc1cccnc1,0.8,-1.7,119.0,21.0,104.0,/,/,/
c1csc(C2Nc3ccccc3-c3nc4ccccc4n32)c1 (stereo not drawn),1.0,-2.6,106.0,1.0,132.0*,107.0,9.0,100.0
CCCSc1nc(N)cc(=O)[nH]1,0.2,-0.4,46.0*[inhibitor],-18.0,35.0*[inhibitor],94.0,-6.0,95.0
Cc1ccc([N+](=O)[O-])cc1-c1ccc(/C=N/NC(=O)CN2CCOCC2)o1,-0.5,-3.8,94.0,-3.0,95.0,/,/,/
CCCCN(C)CCNC(=O)C(=O)c1c(C)[nH]c2ccccc12,0.3,-2.7,84.0,-4.0,75.0*[inhibitor],99.0,-4.0,101.0
CCOC(=O)CSc1nnc(-c2ccc(S(=O)(=O)N3CCC(C)CC3)cc2)o1,-1.8,-3.8,102.0,0.0,105.0,/,/,/
COc1cc(O)c(C(CCN2CCCC2)c2cc(OC)c(OC)c(OC)c2)c(OC)c1 (stereo not drawn),/,/,145.0*,5.0,114.0,118.0,13.0,103.0
Cc1ccc(NC(=S)NN(C)c2cc(C)nc(C)n2)cc1,-0.5,-1.8,107.0,1.0,129.0*,99.0,1.0,100.0
NS(=O)(=O)c1ccc(CCNC(=O)C2CCN(S(=O)(=O)c3ccc(Br)s3)CC2)cc1,-0.2,0.2,3.0*[inhibitor],-46.0,2.0*[inhibitor],104.0,4.0,103.0
